Laboratory results from ChEMBL document CHEMBL4699489, “Optimized Opioid-Neurotensin Multitarget Peptides: From Design to Structure-Activity Relationship Studies” (J Med Chem, 2020).
Active and inactive are the calls of the source. Numbered stars: 1 amine (or outer) side, 2 acyl side, 3 side chain; on linkers, the order of the positions; unused ones are H or OH. Square brackets hold non-standard residues; d marks the D form. Peptide text beside a SMILES is read from it. X1 = O=C1[C@@H](N[*:1])Cc2ccccc2CN1CCC(=O)[*:2]; X2 = O=C([C@@H]1Cc2cc(O)ccc2CN1[*:1])[*:2]; Dmt = Cc1cc(O)cc(C)c1C[C@H](N)C(=O)O; β3hR = N=C(N)NCCC[C@H](N)CC(=O)O; Tle = CC(C)(C)[C@H](N)C(=O)O

Experiments:
[1] = biological target: T1, Neurotensin receptor type 1 (Homo sapiens, UniProt P30989); test: Agonist activity at human NTS1 expressed in HEK293 cells co-expressing Galphaq/RlucII/GFP10-Ggamma1/Gbeta1 assessed as increase in Galphaq activation incubated for 10 mins in presence of coelenterazine 400A by BRET assay; type: cell-based
T1 sequence (P30989 whole entry): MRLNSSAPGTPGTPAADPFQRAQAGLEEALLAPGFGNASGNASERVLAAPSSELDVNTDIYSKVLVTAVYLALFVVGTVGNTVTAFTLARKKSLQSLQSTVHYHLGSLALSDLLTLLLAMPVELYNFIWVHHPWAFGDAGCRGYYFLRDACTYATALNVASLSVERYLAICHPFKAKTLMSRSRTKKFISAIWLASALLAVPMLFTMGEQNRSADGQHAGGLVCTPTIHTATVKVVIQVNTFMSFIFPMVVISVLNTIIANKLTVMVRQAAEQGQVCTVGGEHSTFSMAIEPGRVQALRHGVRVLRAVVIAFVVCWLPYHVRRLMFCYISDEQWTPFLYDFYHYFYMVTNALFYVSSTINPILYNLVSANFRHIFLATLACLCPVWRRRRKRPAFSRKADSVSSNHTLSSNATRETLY

[2] = biological target: T2, Delta-type opioid receptor (Homo sapiens, UniProt P41143); test: Agonist activity at human DOR stably expressed in CHO cell membranes assessed as stimulation of [35S]-GTPgammaS binding incubated for 1 hr by liquid scintillation counting assay; type: functional
T2 sequence (P41143 whole entry): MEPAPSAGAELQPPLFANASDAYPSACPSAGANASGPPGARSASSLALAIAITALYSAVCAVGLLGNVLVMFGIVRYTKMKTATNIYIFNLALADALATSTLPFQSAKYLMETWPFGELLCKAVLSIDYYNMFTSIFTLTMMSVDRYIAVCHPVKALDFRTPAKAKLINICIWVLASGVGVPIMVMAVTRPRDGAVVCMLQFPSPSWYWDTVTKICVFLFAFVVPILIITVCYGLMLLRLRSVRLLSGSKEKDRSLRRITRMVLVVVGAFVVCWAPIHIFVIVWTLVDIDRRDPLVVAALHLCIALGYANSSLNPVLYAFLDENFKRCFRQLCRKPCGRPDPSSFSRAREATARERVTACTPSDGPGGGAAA
Method in brief: (§1)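 Membranes from CHO cells stably expressing hMOR, hDOR or hKOR, prepared in 20 mM HEPES, 10 mM MgCl2, 100 mM NaCl, pH 7.4. Membranes (5–10 μg) incubated with 0.05 nM [35S]GTPγS, 10 μM GDP and graded peptide concentrations, 60 min at 25 °C. Nonspecific binding with 10 μM GTPγS, basal without ligand. GF/B filtration, scintillation counting. EC50 and Emax by nonlinear regression; Emax relative to DAMGO, DPDPE or U69,593. Duplicate, three independent experiments.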

[3] = biological target: T2, Delta-type opioid receptor; test: Displacement of [3H]-Diprenorphine from recombinant human delta opioid receptor expressed in CHO cell membrane incubated for 60 mins by liquid scintillation counting method; type: cell membranes
Method in brief: (§2)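 Membranes from CHO-hMOR, -hDOR or -hKOR cells, homogenized and washed in 50 mM Tris-HCl pH 7.4. Membranes (15–20 μg) incubated with [3H]DAMGO (MOR), [3H]diprenorphine (DOR) or [3H]U69,593 (KOR) plus graded peptide, 60 min at 25 °C. Nonspecific binding with 1–10 μM of the unlabelled ligand. GF/C filtration, scintillation counting. Ki by Cheng–Prusoff. Duplicate, three independent experiments.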

[4] = biological target: T1, Neurotensin receptor type 1; test: Agonist activity at human NTS1 expressed in HEK293 cells co-expressing Galphaq/RlucII/GFP10-Ggamma1/Gbeta1 assessed as increase in Gq activation incubated for 10 mins in presence of coelenterazine 400A by BRET assay relative to NT (8-13); type: cell-based
[5] = biological target: T1, Neurotensin receptor type 1; test: Displacement of [125I]-neurotensin from human recombinant NTS1 stably expressed in CHO-K1 cell membranes incubated for 60 mins by gamma counter method
[6] = biological target: Neurotensin receptor type 2 (Homo sapiens, UniProt O95665); test: Displacement of [125I]-neurotensin from human recombinant NTS2 stably expressed in human 1321N1 cell membranes incubated for 60 mins by gamma counter method
Neurotensin receptor type 2, sequence (O95665 whole entry): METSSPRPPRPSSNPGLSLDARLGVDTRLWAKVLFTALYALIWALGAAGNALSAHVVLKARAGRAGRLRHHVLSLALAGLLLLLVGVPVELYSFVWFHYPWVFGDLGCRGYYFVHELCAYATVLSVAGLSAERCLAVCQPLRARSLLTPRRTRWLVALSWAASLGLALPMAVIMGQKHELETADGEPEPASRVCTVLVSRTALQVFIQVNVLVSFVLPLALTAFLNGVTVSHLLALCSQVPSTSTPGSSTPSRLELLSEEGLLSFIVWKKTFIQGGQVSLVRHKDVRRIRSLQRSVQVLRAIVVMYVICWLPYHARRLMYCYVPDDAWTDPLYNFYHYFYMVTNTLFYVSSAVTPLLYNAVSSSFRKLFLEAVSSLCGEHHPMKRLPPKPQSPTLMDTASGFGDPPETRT

Mus musculus [7] = test: Antinociceptive activity in CD-1 mouse model of thermal-induced nociception assessed as maximum possible effect at 5.52 umol/kg, sc measured at 1 hr interval for 2 to 3 hrs by tail-flick test; type: functional; conditions: dose 5.52 µmol/kg; time hrs 2-3
Method in brief: (§3)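 Male CD-1 mice, 30–35 g, 8 weeks old, 5–6 per group, each mouse tested once. Peptide or saline given sc. Radiant-heat tail-flick latency measured before dosing and at 15 min, 30 min, hourly to 8 h, and at 24 h, with a 10 s cutoff. %MPE = [(test latency − basal latency)/(cutoff − basal latency)] × 100. Two-way ANOVA with Bonferroni post hoc test, P < 0.05.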

[8] = biological target: T3, Kappa-type opioid receptor (Homo sapiens, UniProt P41145); test: Agonist activity at human KOR stably expressed in CHO cell membranes assessed as stimulation of [35S]-GTPgammaS binding incubated for 1 hr by liquid scintillation counting assay; type: functional; method in brief: as §1
T3 sequence (P41145 whole entry): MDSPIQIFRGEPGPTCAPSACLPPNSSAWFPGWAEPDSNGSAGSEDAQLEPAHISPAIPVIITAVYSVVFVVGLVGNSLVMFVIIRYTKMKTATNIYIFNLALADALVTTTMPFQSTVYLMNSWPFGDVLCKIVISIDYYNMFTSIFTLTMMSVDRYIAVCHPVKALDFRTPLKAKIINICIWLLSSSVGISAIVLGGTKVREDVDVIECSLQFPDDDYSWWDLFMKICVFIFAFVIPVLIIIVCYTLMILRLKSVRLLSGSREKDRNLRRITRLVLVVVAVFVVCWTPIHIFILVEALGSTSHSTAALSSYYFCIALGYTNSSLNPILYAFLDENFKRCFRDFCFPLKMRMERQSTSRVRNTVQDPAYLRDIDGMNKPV

[9] = biological target: T3, Kappa-type opioid receptor; test: Agonist activity at human KOR stably expressed in CHO cell membranes assessed as stimulation of [35S]-GTPgammaS binding incubated for 1 hr by liquid scintillation counting assay relative to U69593; type: functional; conditions: time 60.0 min; method in brief: as §1
Mu-type opioid receptor [10] = biological target: T4, Mu-type opioid receptor (Homo sapiens, UniProt P35372); test: Agonist activity at human MOR expressed in human U2OS cells assessed as increase in beta arrestin2 recruitment incubated for 90 mins by pathhunter beta-arrestin assay; type: cell-based
T4 sequence (P35372 whole entry): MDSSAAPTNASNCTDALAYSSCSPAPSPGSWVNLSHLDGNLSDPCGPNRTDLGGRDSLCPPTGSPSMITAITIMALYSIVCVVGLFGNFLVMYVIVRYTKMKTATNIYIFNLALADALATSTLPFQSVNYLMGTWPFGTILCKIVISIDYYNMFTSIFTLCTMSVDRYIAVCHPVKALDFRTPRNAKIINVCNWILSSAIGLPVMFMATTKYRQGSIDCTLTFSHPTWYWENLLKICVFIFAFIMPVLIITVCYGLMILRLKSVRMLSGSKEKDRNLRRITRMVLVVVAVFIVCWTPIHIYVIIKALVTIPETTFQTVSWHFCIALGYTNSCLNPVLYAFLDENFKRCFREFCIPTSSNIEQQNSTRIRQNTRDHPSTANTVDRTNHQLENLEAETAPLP
Method in brief: (§4)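 U2OS cells stably coexpressing hMOR and enzyme acceptor-tagged β-arrestin-2, seeded at 5000 cells/well and kept 24 h at 37 °C. Graded peptide concentrations in PBS added for 90 min at 37 °C, then detection mix for 60 min at room temperature. Chemiluminescence read-out. EC50 and Emax (relative to DAMGO) by nonlinear regression. Duplicate, three independent experiments.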

Mu-type opioid receptor [11] = biological target: T4, Mu-type opioid receptor; test: Displacement of [3H]-DAMGO from recombinant human mu opioid receptor expressed in CHO cell membrane incubated for 60 mins by liquid scintillation counting method; type: cell membranes; method in brief: as §2
Mu-type opioid receptor [12] = biological target: T4, Mu-type opioid receptor; test: Agonist activity at human MOR expressed in human U2OS cells assessed as increase in beta arrestin2 recruitment incubated for 90 mins by pathhunter beta-arrestin assay relative to DAMGO; type: cell-based; conditions: filed as partial agonist; method in brief: as §4
[13] = biological target: T3, Kappa-type opioid receptor; test: Displacement of [3H]-U69593 from recombinant human kappa opioid receptor expressed in CHO cell membrane incubated for 60 mins by liquid scintillation counting method; type: cell membranes; method in brief: as §2
[14] = biological target: T2, Delta-type opioid receptor; test: Agonist activity at human DOR stably expressed in CHO cell membranes assessed as stimulation of [35S]-GTPgammaS binding incubated for 1 hr by liquid scintillation counting assay relative to DPDPE; type: functional; conditions: time 60.0 min; method in brief: as §1
Mus musculus [15] = test: Antinociceptive activity in CD-1 mouse model of thermal-induced nociception assessed as increase in tail withdrawal latency at 5.52 umol/kg, sc measured after 3 hrs by tail-flick test; type: functional, organism-based; conditions: dose 5.52 µmol/kg, time hrs >=3; method in brief: as §3
Mu-type opioid receptor [16] = biological target: T4, Mu-type opioid receptor; test: Agonist activity at human MOR stably expressed in CHO cell membranes assessed as stimulation of [35S]-GTPgammaS binding incubated for 1 hr by liquid scintillation counting assay; type: functional; method in brief: as §1
Mu-type opioid receptor [17] = biological target: T4, Mu-type opioid receptor; test: Agonist activity at human MOR expressed in CHO cell membranes assessed as stimulation of [35S]-GTPgammaS binding incubated for 1 hr by liquid scintillation counting assay relative to DAMGO; type: functional; conditions: time 60.0 min; method in brief: as §1
Mus musculus [18] = test: Antinociceptive activity in CD-1 mouse model of thermal-induced nociception assessed as increase in tail withdrawal latency 1.82 umol/kg, sc measured after 2 to 24 hrs by tail-flick test; type: functional, organism-based; conditions: dose 1.82 µmol/kg, time hrs 2-24; method in brief: as §3
Mus musculus [19] = test: Antinociceptive activity in CD-1 mouse model of thermal-induced nociception assessed as maximum possible effect at 1.82 umol/kg, sc measured at 1 hr by tail-flick test; type: functional; conditions: dose 1.82 µmol/kg
Mus musculus [20] = test: Antinociceptive activity in CD-1 mouse model of thermal-induced nociception assessed as increase in tail withdrawal latency at 2.64 umol/kg, sc measured up to 8 hrs by tail-flick test; type: functional, organism-based; conditions: dose 2.64 µmol/kg, time hrs <=8; method in brief: as §3
Mus musculus [21] = test: Antinociceptive activity in CD-1 mouse model of thermal-induced nociception assessed as maximum possible effect at 2.64 uM/kg, sc measured at 1 hr interval for 2 to 7 hrs by tail-flick test; type: functional; conditions: dose 2.64 µmol/kg; time hrs 2-7; method in brief: as §3
Mu-type opioid receptor [22] = biological target: T4, Mu-type opioid receptor; test: Potency index, ratio of PK20 Ki to test compound Ki for displacement of [3H]-DAMGO from recombinant human mu opioid receptor expressed in CHO cell membranes
[23] = biological target: T1, Neurotensin receptor type 1; test: […], ratio of compound EC50 to NT(8-13) EC50 for agonist activity at human NTS1 expressed in HEK293 cells co-expressing Galphaq/RlucII/GFP10-Ggamma1/Gbeta1 assessed as increase in Gq activation incubated for 10 mins in presence of coelenterazine 400A by measuring fold value by BRET assay; type: cell-based; conditions: hek293, 10 min

Compound | EC50 [1] [nM] | EC50 [2] [nM] | Ki [3] [nM] | Emax [4] [%] | Ki [5] [nM] | Ki [6] [nM] | EC50 [8] [nM] | Emax ([9]; filed as partial agonist) [%] | EC50 (Mu-type opioid receptor [10]) [nM] | Ki (Mu-type opioid receptor [11]) [nM] | Emax (Mu-type opioid receptor [12]) [%] | Ki [13] [nM] | EC50 (Mu-type opioid receptor [16]) [nM] | Emax ([14]; filed as agonist) [%] | Emax (Mu-type opioid receptor [17]; filed as agonist) [%] | other results
Cc1cc(O)cc(C)c1C[C@H](N)C(=O)N[C@H](CCCCN)C(=O)N[C@@H](Cc1ccccc1)C(=O)N[C@@H](Cc1ccccc1)C(=O)N[C@@H](CCCCN)C(=O)N[C@@H](CCCCN)C(=O)N1CCC[C@H]1C(=O)N[C@@H](Cc1ccccc1)C(=O)N[C@H](C(=O)N[C@@H](CC(C)C)C(=O)O)C(C)(C)C (H-[Dmt][dK]FFKKPF[Tle]L-OH) | 19.1 | 479 | 46.4 | 101 | 188 | 29.5 | 47.1 | 65 | 956 | 4.13 | 69 | 33.5 | 13.3 | – | – | MPE (Mus musculus [7]): 80%; Emax ([14]; filed as partial agonist): 78%; Activity (Mus musculus [15]): inactive; Emax (Mu-type opioid receptor [17]; filed as partial agonist): 91%
Cc1cc(O)cc(C)c1C[C@H](N)C(=O)N[C@H](CCCNC(=N)N)C(=O)N[C@H]1Cc2ccccc2CN(CCC(N)=O)C1=O | – | 1.27 | 1.51 | – | – | – | > 10000 | – | 5.53 | 0.14 | 107 | 16.6 | – | 104 | 100 | Activity (Mus musculus [18]): inactive; MPE (Mus musculus [19]): 80%
Cc1cc(O)cc(C)c1C[C@H](NC(=O)[C@@H]1CCCN1C(=O)[C@H](CCCNC(=N)N)NC(=O)C[C@H](CCCNC(=N)N)NC(=O)CCN1Cc2ccccc2C[C@H](NC(=O)[C@@H](CCCNC(=N)N)NC(=O)[C@@H](N)Cc2c(C)cc(O)cc2C)C1=O)C(=O)N[C@H](C(=O)N[C@@H](CC(C)C)C(=O)O)C(C)(C)C (H-[Dmt][dR][X1][β3hR]RP[Dmt][Tle]L-OH) | 0.86 | 305 | 101 | 114 | 4 | 0.003 | 158 | 46 | 1070 | 1.75 | 68 | 27.9 | 28.7 | 99 | 94 | Activity (Mus musculus [20]): Active; MPE (Mus musculus [21]): >=80%
Cc1cc(O)cc(C)c1C[C@H](N)C(=O)N[C@H](CCCNC(=N)N)C(=O)N[C@H]1Cc2ccccc2CN(CCC(=O)N[C@@H](CCCNC(=N)N)C(=O)N[C@@H](CCCNC(=N)N)C(=O)N2CCC[C@H]2C(=O)N2Cc3ccc(O)cc3C[C@H]2C(=O)N[C@H](C(=O)N[C@@H](CC(C)C)C(=O)O)C(C)(C)C)C1=O (H-[Dmt][dR][X1]RRP[X2][Tle]L-OH) | 1900 | 227 | 105 | 74 | 4710 | 1.72 | 399 | – | 934 | 1.67 | 67 | 22.4 | 4.56 | 97 | 98 | Emax [9]: 20%; Ratio Ki (Mu-type opioid receptor [22]): 2; Ratio EC50 [23]: 13000
